The target of assay [1] is T1, Human immunodeficiency virus type 1 integrase (Human immunodeficiency virus 1, UniProt Q7ZJM1). Description: Concentration to inhibit 3' processing of wild type Human immunodeficiency virus-1 integrase. An outline of the steps:
(§1)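 Recombinant wild-type IN, 200 nM final, preincubated with inhibitor at 30 °C for 30 min. 20 nM 5′-32P-labeled 21-mer duplex substrate then added for 1 h. Quenched with formamide loading dye. 19-mer or strand-transfer product fraction gave percent inhibition. IC50 from log concentration versus percent inhibition.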

In assay [2] the target is T1, Human immunodeficiency virus type 1 integrase. Description: Concentration to inhibit strand transfer of wild type Human immunodeficiency virus-1 integrase. The method in brief: as §1
The target is the same in assay [3]. Description: Concentration to inhibit strand transfer of wild type Human immuno deficiency virus-1 integrase. An outline of the steps:
as §1

Assay [4] shares this target. Description: Concentration to inhibit 3' processing of wild type Human immuno deficiency virus-1 integrase. The method in brief: as §1
Assay [5] shares this target. Nature of the assay: Concentration to inhibit 3' processing of soluble mutant (F185K, C280S) of wild type Human immunodeficiency virus-1 integrase. An outline of the steps:
(§2)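 Integrase (200 nM final) is preincubated with inhibitor for 30 min at 30 °C in buffer with MOPS pH 7.2, HEPES pH 7.5, 7.5 mM MnCl2, 50 mM NaCl, BSA, DTT, 2-mercaptoethanol, glycerol, EDTA and 10% DMSO. Then 20 nM 5′-32P-labelled 21-mer duplex substrate is added for 1 h, and the reaction is quenched with formamide/EDTA dye. The fraction converted to 19-mer (3′-processing) or to strand-transfer products gives percent inhibition, and IC50 comes from log concentration versus percent inhibition.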

The target is the same in assay [6]. Nature of the assay: Concentration to inhibit strand transfer of soluble mutant (F185K, C280S) of wild type Human immunodeficiency virus-1 integrase. The method in brief: as §2

A value given as a limit tells only on which side of the number the result lay.

Consider 23 molecules from ChEMBL document CHEMBL1142702, “Dynamic receptor-based pharmacophore model development and its application in designing novel HIV-1 integrase inhibitors” (J Med Chem, 2005).

Broadly, the IC50 is the midpoint of a concentration-inhibition curve. Low values mean higher potency, high ones lower potency.

Take `C/C(CC(=O)Nc1c(C)cc(C)cc1C)=N\NC(=O)c1ccc(O)cc1O`: the figures for the IC50 in assay [1] and in assay [2] were > 1000 µM and 150 µM, respectively.

For `COc1ccc(NS(=O)(=O)c2cccc(C(=O)Nc3ccccc3C(=O)O)c2)cc1`, the IC50 is 300 µM in assay [3] and 355 µM in assay [4].

For the molecule `O=C(O)c1cc(NS(=O)(=O)c2ccc(NCCCN3CCOCC3)c([N+](=O)[O-])c2)cc(C(=O)O)c1`, the IC50 in assay [3] was 100 µM; in assay [4] it was 140 µM.

Take `CCOC(=O)c1cc(C(=O)OCC)c(SCC(=O)Nc2ccc(Br)cc2)nc1O`: the IC50 in assay [3] and in assay [4] was > 100 µM throughout.

Consider `O=C(c1ccccc1)c1ccc(OCC(O)COc2ccc(C(=O)c3ccccc3)c(O)c2)cc1O`, for which the IC50 in assay [3] and in assay [4] was > 100 µM throughout.

On to `O=C(NCc1ccco1)c1cc(C(=O)NCc2ccco2)cc(C(=O)NCc2ccco2)c1`, for which the IC50 in assay [3] was 8 µM; in assay [4], 37 µM.

With `Cc1ccc(NC(=O)C(=O)NCc2ccc(/C=N\NC(=O)C(=O)Nc3cc(Cl)ccc3C)o2)cc1C`, the IC50 in assay [5] is 510 µM; in assay [6], 70 µM; in assay [3] it was > 100 µM; in assay [4] it was > 100 µM.

In the case of `COc1ccc(C(=O)Nc2ccc(Cc3ccc(NC(=O)c4ccc(OC)cc4)c(O)c3)cc2O)cc1`, the IC50 in assay [3] and in assay [4] was > 100 µM in each case.

For `O=C(O)c1cc(NS(=O)(=O)c2ccc(NCc3ccccc3)c([N+](=O)[O-])c2)cc(C(=O)O)c1`, the results for the IC50 in assay [1] and in assay [2] were > 100 µM and 66 µM, respectively.

As to `CCc1cc(/C=N/CC/N=C/c2cc(CC)sc2S)c(S)s1`, the IC50 in assay [5] was > 100 µM; in assay [6], 6 µM; in assay [3], 21 µM; in assay [4] it was > 100 µM.

For `CCOc1ccc2[nH]c(SCC(=O)Nc3cc(C(=O)O)cc(C(=O)O)c3)nc2c1`, the IC50 in assay [1] and in assay [2] was > 100 µM each time.

Regarding `COC(=O)c1cc(NS(=O)(=O)c2ccc(NCc3cccnc3)c(N)c2)cc(C(=O)OC)c1`, the IC50 in assay [3] and in assay [4] was > 100 µM each time.

With `O=C(N/N=C/c1ccc(O)cc1O)c1cc(C2CC2)[nH]n1`, the IC50 in assay [3] was determined as 43 µM; in assay [4], 177 µM.

Regarding `O=C(Nc1ccc(Cc2ccc(O)c(NC(=O)c3ccccc3F)c2)cc1O)c1ccccc1F`, the IC50 is 205 µM in assay [5], 33 µM in assay [6], > 100 µM in assay [1] and > 100 µM in assay [2].

For the molecule `O=C(NCc1cccc(CNC(=O)C(=O)NCc2ccco2)c1)C(=O)NCc1ccco1`, the IC50 is 1000 µM in assay [5], 40 µM in assay [6], > 100 µM in assay [3] and > 100 µM in assay [4].

Consider `O=C(Nc1ccc(Cc2ccc(NC(=O)c3cccs3)c(C(=O)O)c2)cc1C(=O)O)c1cccs1`, for which the IC50 in assay [1] was found to be 63 µM; in assay [2], 38 µM.

As to `COC(=O)C1=C(O)/C(=C\c2ccc(CNC(=O)C(=O)Nc3ccc(C)cc3)o2)N=C1C`, the figures for the IC50 in assay [1] and in assay [2] were > 100 µM and 81 µM, respectively.

In the case of `COC(=O)c1sccc1NC(=O)c1ccc(C(=O)Nc2ccsc2C(=O)OC)cc1`, the IC50 in assay [1] is > 100 µM; in assay [2] it was 97 µM.

On to `CCOC(=O)C(=O)NCc1ccc(/C=C2/N=C(C)C(C(=O)OCC)=C2O)o1`, for which the IC50 in assay [1] and in assay [2] was > 100 µM throughout.

For the molecule `O=C(Nc1ccc(Cc2ccc(NC(=O)c3cccc([N+](=O)[O-])c3)c(C(=O)O)c2)cc1C(=O)O)c1cccc([N+](=O)[O-])c1`, the values for the IC50 in assay [1] and in assay [2] were 15 µM and 13 µM, respectively.

For `COc1ccc2[nH]c(SCC(=O)Nc3ccc(O)c(C(=O)O)c3)nc2c1`, the IC50 in assay [3] and in assay [4] was > 100 µM in each case.

On to `CCN(CC)c1ccc(/C=N/Nc2nonc2N)c(O)c1`, for which the IC50 in assay [1] and in assay [2] was > 100 µM in each case.

Take `COc1cc(/C=N/NC(=O)c2cc(C3CC3)[nH]n2)ccc1O`: the IC50 in assay [3] and in assay [4] was > 100 µM each time.
